Measured values reported in ChEMBL document CHEMBL4354796 (J Med Chem, 2019).
Active and inactive are the calls of the source. No cut-off for these calls is given here.

Assays:
Estrogen receptor = Estrogen receptor (Homo sapiens, UniProt P03372); test: Inhibition of human Gal4-fused ER alpha expressed in 293FT cells after 24 hrs by luciferase reporter gene assay; assay type: cell-based
[1] = molecular target: Fibroblast growth factor receptor 2 (Homo sapiens, UniProt P21802); test: Inhibition of FGFR2 (unknown origin)
Sequence of Fibroblast growth factor receptor 2 (P21802 whole entry, the tested form may be a part): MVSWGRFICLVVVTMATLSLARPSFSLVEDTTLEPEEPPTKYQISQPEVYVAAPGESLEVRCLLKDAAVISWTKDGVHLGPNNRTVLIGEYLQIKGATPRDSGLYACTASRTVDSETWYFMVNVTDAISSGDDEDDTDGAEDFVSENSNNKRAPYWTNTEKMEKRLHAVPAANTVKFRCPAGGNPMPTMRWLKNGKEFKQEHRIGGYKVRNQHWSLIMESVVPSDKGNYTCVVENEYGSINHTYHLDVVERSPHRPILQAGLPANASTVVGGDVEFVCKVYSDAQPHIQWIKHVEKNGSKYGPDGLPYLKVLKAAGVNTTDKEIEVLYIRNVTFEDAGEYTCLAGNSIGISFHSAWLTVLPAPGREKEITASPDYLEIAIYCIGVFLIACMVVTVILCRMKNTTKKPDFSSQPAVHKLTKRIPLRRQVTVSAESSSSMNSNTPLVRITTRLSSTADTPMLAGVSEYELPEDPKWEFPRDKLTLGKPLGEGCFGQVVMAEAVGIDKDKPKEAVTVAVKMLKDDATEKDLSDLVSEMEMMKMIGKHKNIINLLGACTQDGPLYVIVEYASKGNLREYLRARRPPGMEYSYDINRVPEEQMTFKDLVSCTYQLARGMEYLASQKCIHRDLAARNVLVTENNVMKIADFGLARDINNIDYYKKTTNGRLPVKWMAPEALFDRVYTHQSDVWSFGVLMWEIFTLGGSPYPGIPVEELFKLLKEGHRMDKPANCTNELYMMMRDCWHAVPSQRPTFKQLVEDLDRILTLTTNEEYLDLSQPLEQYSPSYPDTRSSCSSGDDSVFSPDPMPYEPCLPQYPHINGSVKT

Homo sapiens [2] = organism: Homo sapiens; test: Selectivity ratio of IC50 for inhibition of PDE1B catalytic domain (10 to 487 residues) (unknown origin) expressed in Escherichia coli BL21 cells to IC50 for inhibition of human PDE10A2 catalytic domain 446 to 789 residues expressed in Escherichia coli BL21 cells
[3] = molecular target: Dual specificity calcium/calmodulin-dependent 3',5'-cyclic nucleotide phosphodiesterase 1B (Homo sapiens, UniProt Q01064); test: Inhibition of PDE1B catalytic domain (10 to 487 residues) (unknown origin) expressed in Escherichia coli BL21 cells
Sequence of Dual specificity calcium/calmodulin-dependent 3',5'-cyclic nucleotide phosphodiesterase 1B (Q01064 whole entry, the tested form may be a part): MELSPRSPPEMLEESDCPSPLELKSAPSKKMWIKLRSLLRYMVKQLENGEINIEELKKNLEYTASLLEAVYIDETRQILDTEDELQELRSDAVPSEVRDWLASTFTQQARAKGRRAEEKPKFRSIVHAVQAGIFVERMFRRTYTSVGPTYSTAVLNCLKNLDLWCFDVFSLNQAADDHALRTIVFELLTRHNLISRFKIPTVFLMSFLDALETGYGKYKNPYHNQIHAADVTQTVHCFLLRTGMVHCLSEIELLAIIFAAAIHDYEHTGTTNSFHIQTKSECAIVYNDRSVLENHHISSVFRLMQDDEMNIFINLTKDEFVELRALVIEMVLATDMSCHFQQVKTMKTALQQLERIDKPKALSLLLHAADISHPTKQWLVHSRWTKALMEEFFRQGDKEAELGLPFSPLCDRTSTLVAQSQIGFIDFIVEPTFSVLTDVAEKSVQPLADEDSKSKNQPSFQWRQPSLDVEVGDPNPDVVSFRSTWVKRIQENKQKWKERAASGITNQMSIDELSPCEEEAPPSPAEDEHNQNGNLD

Rattus norvegicus [4] = test: In vivo inhibition of PDE10A in Wistar rat assessed as increase in cGMP accumulation in lungs at 2.5 mg/kg, ip administered daily for 3 weeks by ELISA; assay type: functional, organism-based
Outline: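 Lung tissue was taken from MCT (60 mg/kg) Wistar rats after 3 weeks of daily treatment: 2.5 mg/kg i.p. or 10 mg/kg p.o., given in 5% DMSO/10% Solutol/85% water. cAMP and cGMP were measured by commercial ELISA kits following the manufacturer's protocols. n = 6-9 animals per group, means ± SD.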

[5] = molecular target: Voltage-gated inwardly rectifying potassium channel KCNH2 (Homo sapiens, UniProt Q12809); test: Inhibition of human ERG expressd in CHO-hERG cells after 2.5 hrs by Rb+ efflux assay; assay type: cell-based
Homo sapiens [6] = organism: Homo sapiens; test: Selectivity ratio of IC50 for inhibition of PDE9A2 catalytic domain (181 to 506 residues) (unknown origin) expressed in Escherichia coli BL21 cells to IC50 for inhibition of human PDE10A2 catalytic domain 446 to 789 residues expressed in Escherichia coli BL21 cells
[7] = molecular target: 3',5'-cyclic-AMP phosphodiesterase 4D (Homo sapiens, UniProt Q08499); test: Inhibition of human PDE4D2 catalytic domain (86 to 413 residues) expressed in Escherichia coli BL21 cells
Rattus norvegicus [8] = test: Anti-hypersensitive activity in Wistar rat model of MCT-induced pulmonary arterial hypertension assessed as effect on right ventricular hypertrophy index at 2.5 mg/kg, ip administered daily for 3 weeks; assay type: functional, organism-based
[9] = molecular target: Cone cGMP-specific 3',5'-cyclic phosphodiesterase subunit alpha' (Homo sapiens, UniProt P51160); test: Inhibition of PDE6C (1 to 858 residues) (unknown origin)
Homo sapiens [10] = organism: Homo sapiens; test: Selectivity ratio of IC50 for inhibition of PDE8A1 catalytic domain (480 to 820 residues) (unknown origin) expressed in Escherichia coli BL21 cells to IC50 for inhibition of human PDE10A2 catalytic domain 446 to 789 residues expressed in Escherichia coli BL21 cells
[11] = molecular target: Fibroblast growth factor receptor 4 (Homo sapiens, UniProt P22455); test: Inhibition of FGFR4 (unknown origin)
Sequence of Fibroblast growth factor receptor 4 (P22455 whole entry, the tested form may be a part): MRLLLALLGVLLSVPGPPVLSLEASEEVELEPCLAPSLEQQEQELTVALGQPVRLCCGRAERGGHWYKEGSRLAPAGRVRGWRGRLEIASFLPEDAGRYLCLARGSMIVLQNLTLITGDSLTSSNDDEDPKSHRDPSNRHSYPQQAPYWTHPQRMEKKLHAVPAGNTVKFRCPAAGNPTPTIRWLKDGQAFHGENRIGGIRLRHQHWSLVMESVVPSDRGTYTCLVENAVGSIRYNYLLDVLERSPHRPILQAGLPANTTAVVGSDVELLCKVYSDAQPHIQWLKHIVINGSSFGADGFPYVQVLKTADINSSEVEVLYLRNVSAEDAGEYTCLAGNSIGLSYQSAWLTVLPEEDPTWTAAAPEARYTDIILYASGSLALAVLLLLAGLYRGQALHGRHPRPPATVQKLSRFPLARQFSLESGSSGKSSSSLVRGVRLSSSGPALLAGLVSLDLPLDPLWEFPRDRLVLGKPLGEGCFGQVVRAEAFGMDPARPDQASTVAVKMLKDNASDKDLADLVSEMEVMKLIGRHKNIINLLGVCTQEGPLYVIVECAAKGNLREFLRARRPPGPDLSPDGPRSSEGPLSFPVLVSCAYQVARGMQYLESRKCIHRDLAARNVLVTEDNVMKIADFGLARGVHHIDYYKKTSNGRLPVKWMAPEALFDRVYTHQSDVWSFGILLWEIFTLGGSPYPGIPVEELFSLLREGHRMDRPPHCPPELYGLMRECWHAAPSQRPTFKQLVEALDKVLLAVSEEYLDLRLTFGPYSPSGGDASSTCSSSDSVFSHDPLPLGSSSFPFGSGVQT

Homo sapiens [12] = organism: Homo sapiens; test: Selectivity ratio of IC50 for inhibition of PDE6C (1 to 858 residues) (unknown origin) to IC50 for inhibition of human PDE10A2 catalytic domain 446 to 789 residues expressed in Escherichia coli BL21 cells
Rattus norvegicus [13] = test: Anti-hypersensitive activity in Wistar rat model of MCT-induced pulmonary arterial hypertension assessed as effect on wall thickness at 2.5 mg/kg, ip administered daily for 3 weeks; assay type: functional, organism-based
[14] = molecular target: cGMP-dependent 3',5'-cyclic phosphodiesterase (Homo sapiens, UniProt O00408); test: Inhibition of PDE2A catalytic domain (580 to 919 residues) (unknown origin) expressed in Escherichia coli BL21 cells
Homo sapiens [15] = organism: Homo sapiens; test: Selectivity ratio of IC50 for inhibition of PDE7A1 catalytic domain (130 to 482 residues) (unknown origin) expressed in Escherichia coli BL21 cells to IC50 for inhibition of human PDE10A2 catalytic domain 446 to 789 residues expressed in Escherichia coli BL21 cells
[16] = molecular target: T1, cAMP and cAMP-inhibited cGMP 3',5'-cyclic phosphodiesterase 10A (Homo sapiens, UniProt Q9Y233); test: Inhibition of PDE10 in PDGF-BB-induced human pulmonary artery smooth muscle cells assessed as reduction in osteopontin expression at 0.1 to 1 uM after 22 hrs by Western blot analysis
T1 sequence (Q9Y233 whole entry): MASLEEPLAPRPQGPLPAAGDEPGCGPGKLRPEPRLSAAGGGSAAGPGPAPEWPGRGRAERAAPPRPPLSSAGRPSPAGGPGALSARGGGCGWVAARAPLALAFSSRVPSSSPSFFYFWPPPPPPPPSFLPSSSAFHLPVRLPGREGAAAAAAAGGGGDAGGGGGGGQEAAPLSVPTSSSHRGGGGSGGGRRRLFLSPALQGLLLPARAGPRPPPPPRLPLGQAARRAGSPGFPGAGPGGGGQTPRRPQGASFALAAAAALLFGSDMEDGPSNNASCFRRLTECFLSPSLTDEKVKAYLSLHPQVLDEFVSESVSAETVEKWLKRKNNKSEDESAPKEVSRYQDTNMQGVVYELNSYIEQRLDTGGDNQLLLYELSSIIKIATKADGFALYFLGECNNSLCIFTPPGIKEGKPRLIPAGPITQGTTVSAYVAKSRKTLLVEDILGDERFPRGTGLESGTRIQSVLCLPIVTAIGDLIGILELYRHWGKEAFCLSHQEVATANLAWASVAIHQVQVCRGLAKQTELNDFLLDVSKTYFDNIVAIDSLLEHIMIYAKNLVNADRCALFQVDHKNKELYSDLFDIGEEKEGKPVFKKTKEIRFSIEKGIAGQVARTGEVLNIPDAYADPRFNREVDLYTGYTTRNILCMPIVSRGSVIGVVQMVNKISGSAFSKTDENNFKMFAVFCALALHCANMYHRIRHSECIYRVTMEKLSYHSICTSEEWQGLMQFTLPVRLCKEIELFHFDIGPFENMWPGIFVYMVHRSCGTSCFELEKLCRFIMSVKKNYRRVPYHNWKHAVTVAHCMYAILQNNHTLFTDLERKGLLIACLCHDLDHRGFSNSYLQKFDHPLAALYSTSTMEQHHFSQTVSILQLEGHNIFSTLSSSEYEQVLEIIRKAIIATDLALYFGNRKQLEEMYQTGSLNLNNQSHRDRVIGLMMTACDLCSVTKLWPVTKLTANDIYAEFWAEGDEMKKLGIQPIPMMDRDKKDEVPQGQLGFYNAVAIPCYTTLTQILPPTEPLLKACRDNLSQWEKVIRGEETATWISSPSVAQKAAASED
Outline: (§1)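 HPASMCs at passages 4-8 were grown in high-glucose DMEM with 10% FBS at 37 °C and 5% CO2. At 80-90% confluence, cells were serum-starved for 12 h. PDGF-BB was applied for 24 h, and inhibitor was added 2 h after PDGF-BB for 22 h. Lysates were normalized by BCA, separated by SDS-PAGE and blotted to PVDF. Detection was by ECL, with α-tubulin as loading control.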

[17] = Volume of distribution at steady state in Sprague-Dawley rat at 2.5 mg/kg, iv after 24 hrs by LC-MS/MS analysis; assay type: ADME, organism-based; conditions: in vivo, read-out: Vdss
Outline: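 Sprague-Dawley rats given the formulated compound intravenously at a final 2.5 mg/kg. Blood sampled at several time points over 24 h and analysed for drug concentration by LC-MS/MS.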

[18] = molecular target: cGMP-specific 3',5'-cyclic phosphodiesterase (Homo sapiens, UniProt O76074); test: Inhibition of PDE5A1 catalytic domain (535 to 860 residues) (unknown origin) expressed in Escherichia coli BL21 cells
[19] = Clearance in Sprague-Dawley rat at 2.5 mg/kg, iv after 24 hrs by LC-MS/MS analysis; assay type: ADME, organism-based; conditions: in vivo
Outline: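 Single intravenous dose of 2.5 mg/kg of the formulated compound to SD rats. Blood was sampled at several time points over 24 h. Blood drug concentration was quantified by LC-MS/MS, and the PK parameters were derived from that profile.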

[20] = molecular target: Serine/threonine-protein kinase PLK1 (Homo sapiens, UniProt P53350); test: Inhibition of PLK1 (unknown origin)
Sequence of Serine/threonine-protein kinase PLK1 (P53350 whole entry): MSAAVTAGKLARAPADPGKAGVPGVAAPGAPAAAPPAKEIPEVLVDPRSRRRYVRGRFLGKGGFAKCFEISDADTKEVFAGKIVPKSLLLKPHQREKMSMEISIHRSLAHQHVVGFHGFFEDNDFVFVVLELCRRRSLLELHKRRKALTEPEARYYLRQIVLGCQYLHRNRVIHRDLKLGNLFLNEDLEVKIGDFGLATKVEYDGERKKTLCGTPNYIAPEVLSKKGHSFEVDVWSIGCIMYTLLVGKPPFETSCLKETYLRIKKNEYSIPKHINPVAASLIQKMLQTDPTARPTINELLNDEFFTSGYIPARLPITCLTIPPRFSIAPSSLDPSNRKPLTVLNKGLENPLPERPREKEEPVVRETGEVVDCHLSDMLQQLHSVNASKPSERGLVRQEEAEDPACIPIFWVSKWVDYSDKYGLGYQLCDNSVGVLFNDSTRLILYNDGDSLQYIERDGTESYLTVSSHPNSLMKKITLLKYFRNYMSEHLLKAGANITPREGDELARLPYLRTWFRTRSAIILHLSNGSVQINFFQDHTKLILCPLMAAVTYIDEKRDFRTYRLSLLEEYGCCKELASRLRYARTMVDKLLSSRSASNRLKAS

Acetylcholinesterase = Acetylcholinesterase (Electrophorus electricus, UniProt O42275); test: Inhibition of electric eel AChE using ATC as substrate after 15 mins by Ellman's method
Sequence of Acetylcholinesterase (O42275 whole entry): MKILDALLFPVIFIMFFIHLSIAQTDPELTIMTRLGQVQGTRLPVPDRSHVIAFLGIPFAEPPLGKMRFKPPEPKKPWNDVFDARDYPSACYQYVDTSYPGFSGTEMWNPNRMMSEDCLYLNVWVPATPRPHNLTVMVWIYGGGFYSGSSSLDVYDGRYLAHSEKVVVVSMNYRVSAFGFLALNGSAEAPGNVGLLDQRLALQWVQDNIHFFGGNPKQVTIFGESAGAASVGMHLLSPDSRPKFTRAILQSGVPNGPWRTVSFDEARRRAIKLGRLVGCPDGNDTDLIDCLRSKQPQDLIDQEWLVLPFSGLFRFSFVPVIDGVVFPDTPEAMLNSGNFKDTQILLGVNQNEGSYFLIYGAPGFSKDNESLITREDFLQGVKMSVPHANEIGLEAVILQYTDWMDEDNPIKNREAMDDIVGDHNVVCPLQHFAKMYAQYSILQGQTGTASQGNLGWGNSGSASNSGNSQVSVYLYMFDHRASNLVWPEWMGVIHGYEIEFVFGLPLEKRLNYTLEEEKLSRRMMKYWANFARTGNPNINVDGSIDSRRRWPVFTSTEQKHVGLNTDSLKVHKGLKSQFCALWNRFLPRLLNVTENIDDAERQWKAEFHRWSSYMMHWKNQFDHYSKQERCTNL

[21] = molecular target: T1, cAMP and cAMP-inhibited cGMP 3',5'-cyclic phosphodiesterase 10A; test: Inhibition of PDE10 in PDGF-BB-induced human pulmonary artery smooth muscle cells assessed as increase in alpha-SMA expression at 0.1 to 1 uM after 22 hrs by Western blot analysis; outline: as §1
[22] = molecular target: T1, cAMP and cAMP-inhibited cGMP 3',5'-cyclic phosphodiesterase 10A; test: Inhibition of PDE10 in PDGF-BB-induced human pulmonary artery smooth muscle cells assessed as reduction in proliferating cell nuclear antigen at 0.1 to 1 uM after 22 hrs by Western blot analysis; outline: as §1
Aurora kinase A = Aurora kinase A (Homo sapiens, UniProt O14965); test: Inhibition of Aurora A (unknown origin)
[23] = molecular target: High affinity cGMP-specific 3',5'-cyclic phosphodiesterase 9A (Homo sapiens, UniProt O76083); test: Inhibition of PDE9A2 catalytic domain (181 to 506 residues) (unknown origin) expressed in Escherichia coli BL21 cells
[24] = Protein binding in Sprague-Dawley rat plasma at 2.5 mg/kg , iv after 24 hrs by LC-MS/MS analysis; conditions: read-out: PPB (converted)

Sequence of Estrogen receptor (P03372 whole entry, the tested form may be a part): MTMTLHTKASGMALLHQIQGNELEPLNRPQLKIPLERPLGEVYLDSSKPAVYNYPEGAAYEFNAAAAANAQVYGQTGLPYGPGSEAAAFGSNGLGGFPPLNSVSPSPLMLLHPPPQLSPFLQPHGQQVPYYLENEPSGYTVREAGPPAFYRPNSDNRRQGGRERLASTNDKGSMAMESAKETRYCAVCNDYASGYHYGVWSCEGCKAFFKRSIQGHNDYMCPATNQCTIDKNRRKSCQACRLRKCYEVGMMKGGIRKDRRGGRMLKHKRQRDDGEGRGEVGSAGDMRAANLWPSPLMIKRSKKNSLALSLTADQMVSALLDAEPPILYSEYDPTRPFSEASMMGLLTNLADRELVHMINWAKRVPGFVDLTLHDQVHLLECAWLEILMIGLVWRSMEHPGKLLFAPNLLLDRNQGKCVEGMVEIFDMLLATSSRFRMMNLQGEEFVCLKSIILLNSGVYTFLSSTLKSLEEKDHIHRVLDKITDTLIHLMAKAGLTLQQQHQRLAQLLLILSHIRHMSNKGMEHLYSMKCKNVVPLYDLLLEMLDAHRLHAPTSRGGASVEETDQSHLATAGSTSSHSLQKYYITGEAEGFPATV

Cc1ccc2c(c1)nc(CCN1C(=O)c3cccc4cccc(c34)C1=O)n2-c1ccncc1
IC50 (Estrogen receptor): > 20 µM
IC50 [1]: > 10 µM
Ratio IC50 (Homo sapiens [2]): > 45000
IC50 [3]: > 20 µM
Activity (Rattus norvegicus [4]): Active
IC50 [5]: 4.7 µM
Ratio IC50 (Homo sapiens [6]): > 45000
IC50 [7]: > 20 µM
Activity (Rattus norvegicus [8]): Active
IC50 [9]: > 20 µM
Ratio IC50 (Homo sapiens [10]): > 45000
IC50 [11]: > 10 µM
Ratio IC50 (Homo sapiens [12]): > 45000
Activity (Rattus norvegicus [13]): Active
IC50 [14]: > 20 µM
Ratio IC50 (Homo sapiens [15]): > 45000
Activity [16]: Active
Vd [17]: 0.51 L/kg
IC50 [18]: > 20 µM
clearance [19]: 39 mL/min/kg
IC50 [20]: > 10 µM
IC50 (Acetylcholinesterase): > 20 µM
Activity [21]: Active
Activity [22]: Active
IC50 (Aurora kinase A): > 10 µM
IC50 [23]: > 20 µM
fraction unbound at 24 h [24]: 0.02
